Measured values from different studies.
Protocols differ between the studies behind these lines.
FLT3 D835Y: Receptor-type tyrosine-protein kinase FLT3 (FLT3, Homo sapiens, UniProt P36888, D835Y)
FLT3: Receptor-type tyrosine-protein kinase FLT3 (FLT3, Homo sapiens, UniProt P36888)

`CNc1cccc2cc(C(=O)Nc3ccc(C(=O)O)cc3)c(=O)[nH]c12` has an inhibition of 0.73% (FLT3 D835Y; enzyme activity; inhibitor; 10 µM).
The inhibition of `Cn1cncc1C1=CN(c2ncnc3[nH]cnc23)CCS1` is reported as 88.1% (FLT3; enzyme activity; inhibitor; radiometric; 2 µM).
`CNC(=O)c1ccccc1Nc1cc(Nc2ccc(N3CCOCC3)cc2OC)ncc1C(F)(F)F` gave an inhibition of greater than 50% (FLT3; enzyme activity; inhibitor; 0.1 µM).
`COc1cc2ncnc(Nc3ccc(Oc4ccccc4)cc3C)c2cc1OC` gave an inhibition of 79% (FLT3; enzyme activity; inhibitor; 1 µM).
For `COc1cc(-c2cc(-c3ccc(N4CCNCC4)cc3)cnc2N)cc(OC)c1OC`, the inhibition was 2% (FLT3 D835Y; enzyme activity; inhibitor; 1 µM).
With `C=CC(=O)Nc1cc(Nc2nccc(Nc3cc(Cl)c(F)cc3C(C)(C)O)n2)c(OC)cc1N1CC[C@@H](N(C)C)C1` the inhibition was 16% (FLT3; enzyme activity; inhibitor; 1 µM).
For `COc1cccc(Nc2cccc(-c3cnc4cc(-c5cnn(C)c5)ccn34)n2)c1`, the inhibition was greater than 65% (FLT3; cell-free assay; competition with immobilised ligand; 8.4 nM).
`CN(C)C1CCN(CC#Cc2nn(C3CCCC3)c3nc(NCc4ccccc4)ncc23)C1` (stereo not drawn) gave an inhibition of 13% (FLT3; enzyme activity; inhibitor; FRET; 0.1 µM).
With `CCCS(=O)(=O)Nc1ccc(F)c(C(=O)c2c[nH]c3ncc(-c4ccc(Cl)cc4)cc23)c1F` the inhibition was less than 20% (FLT3; enzyme activity; inhibitor; 1 µM).
`Cn1cnc(Br)c1C1=CN(c2ncnc3[nH]cnc23)CCS1` has an inhibition of 80.5% (FLT3; enzyme activity; inhibitor; radiometric; 2 µM).
`COc1cc2ncnc(Nc3ccc(Oc4ccccc4)c(C)c3C)c2cc1OC` has an inhibition of 2% (FLT3 D835Y; enzyme activity; inhibitor; 1 µM).
With `CS(=O)(=O)Nc1cccc(-c2csc(NC(=O)CSc3nc4nccnc4c(=O)n3CCc3ccccc3)n2)c1` the inhibition was 8% (FLT3; enzyme activity; inhibitor; 10 µM).
